Results: the EternaBench riboswitch data

Tested on: MS2 coat protein
Assay: apparent Kd, MS2 coat protein; higher = weaker binding; RNA-MaP array; FMN 200 µM where present
In short: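 Designs on Illumina sequencing-chip clusters, transcribed by stalled E. coli RNA polymerase, were exposed to SNAP-549-labelled MS2 coat protein in doubling steps from 0.7 or 1.5 nM up to 3 µM, without and then with constant ligand. The buffer held 100 mM Tris-HCl pH 7.5, 80 mM KCl, 4 mM MgCl2, BSA, DTT, yeast tRNA and Tween-20. Apparent Kd values are medians of filtered per-cluster binding-curve fits to green signal normalised to red-channel RNA signal and control-cluster median Fmax.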

[1] = designed as: OFF switch for flavin mononucleotide, no ligand
[2] = ligand present: flavin mononucleotide, designed as: OFF switch for flavin mononucleotide
[3] = designed as: ON switch for flavin mononucleotide, no ligand
[4] = ligand present: flavin mononucleotide, designed as: ON switch for flavin mononucleotide

Sequence | apparent Kd [1] | apparent Kd [2] | apparent Kd [3] | apparent Kd [4]
GGAAGGUCAGGAUAUGCGAGGGAGUGGGAAAUAGGAUGGUAGCAGAAGGGACAUGAGGAUCACCCAUGUUAGGA | 31 nM | 27.3 nM | – | –
AAUAUGUUGCAGAAGGUUAUUUUUAUAACGUUCCUCUUGACAUGAGGAUCACCCAUGUAAUUGUUGAAGGAUAUGCAAUAUAUU | 6.69 nM | 6.18 nM | – | –
GCGAUUUUGUAAGGAUAUACUCGAGUUUUAAGAGUAGAAGGUACUUACAUGAGGAUCACCCAUGUCUAACGAAAUACUAGUCGC | – | – | 10.5 nM | 8.44 nM
AAUUCACAUGAGGAUCACCCAUGUCAGGAUAUGGUUUCACGUGUUUCUUUGCUUGAGGCCAGAAGGGACAGCUA | 71.8 nM | 94.4 nM | – | –
AUCAUGUUAGGAUAUACAAGAAAAGAAAAGAAAGAAAAGAAGUAGAAGGAACAUGAGGAUCACCCAUGUAAGAA | 27.3 nM | 45.4 nM | – | –
AAAACAUGAGGAUCACCCAUGUUUAGAUCGGUCGAUAGAAGUGAGGAUAUACGAAGUUAAGGCUGGUAGAAGGCACUGGGUACA | – | – | 39.8 nM | 33.3 nM
UAGAAGUCAGGAUAUCCUGCUCGUCACUUGCGUGAUGAGUAGGAGAAGGGACAUGAGGAUCACCCAUGUAAAGC | 61.1 nM | 49.5 nM | – | –
UGGUACAUGGGAGGAUAUCAUGUAGAGACAUGAGGAUCACCCAUGUCGAUGGAGACAUCGGAGAUUGAGAAGGCCCAUGUACCU | – | – | 152 nM | 23.1 nM
AUAUCUAUAUCAGGAUAUGGACAGGCCUGUCCGUAUUGAGACAGUAACAUGAGGAUCACCCAUGUCCAGAAGGGAUCUAUAUAU | 53.7 nM | 45.7 nM | – | –
AUCAGCUCGUCAGGAUAUACGUCACUGCGUCAGCAGUGAGGUAAGAUCACAUGAGGAUCACCCAUGUAGAAGGGACGAGCUGAU | 6.09 nM | 13.2 nM | – | –
GGGUGACAUGAGGAUCACCCAUGUCAGGAUAUGGGUUUGGGCCCGAAAGGGCCCGGGCCCAGAAGGGACUGCCC | 50.9 nM | 96.4 nM | – | –
GUCAGCUCGUAAGGAUAUACAACACUGCUUCGGCAGUGUAUUAAGAUCACAUGAGGAUCACCCAUGUAGAAGGCACGAGCUGAU | 7.06 nM | 18.9 nM | – | –
GUCAGCUCGUGAGGAUAUACUACACUGCUUCGGCAGUGUAUUAAGAUCACAUGAGGAUCACCCAUGUAGAAGGCACGAGCUGAU | 5.95 nM | 17 nM | – | –
AUGAGAAAAGCAGGAUAUCUAUUGGCUCAGAAACAUGAGGAUCACCCAUGUAGAGAAGGGCUAAGACCGACUCUUCGGAGUUGA | 5.68 nM | 6.51 nM | – | –
AUUAUAUAGUAAGGAUAUUGAUUAUUAUUUUAACAUGAGGAUCACCCAUGUAGCCUUAUGUAUAACAAGAAGGUACAUUUAUUA | 56.2 nM | 58.4 nM | – | –
ACGUGUAAUACAGGAUAUGUUAUGGAUUAAUCAACCAGUUAUUACGUUUCGACAGAAGGGUAUACAUGAGGAUCACCCAUGUUA | 22.3 nM | 17.9 nM | – | –
AUACUCGUUGUGAGGAUAUCGUUUUCGUCACGGAUCGAGAAGGCACAUGAGGAUCACCCAUGUUUGACGUGAAU | 17.1 nM | 44.3 nM | – | –
UUAAAUCAUGUAGGAUAUGCAUGGCGAAGCUACGCAGAAGGACAUGAGGAUCACCCAUGUUAUAGCUACCAAGUUAGGUGGCAA | 99 nM | 190 nM | – | –
CCACGGUAUGUAGGAUAUGCAUAGCAUUGCUAAAAAGAAGGACAUGAGGAUCACCCAUGUAUGUAUUCCAUACUAAUCCCGUGC | 8.98 nM | 8.06 nM | – | –
UCAUGCAUAGCGAUAUGAUCGAGAGAUCAUGUCGCUAAAUUUAGAAGGACAUGAGGAUCACCCAUGUAGGAUAUGGGAGCAUGG | – | – | 292 nM | 31.9 nM
GUGGCUCCCACAGGAUAUCCACAUGAGGAUCACCCAUGUCUAAUUAACAAAGGAGAAGGGUGGGACAACUCUGGUGACUGAGAG | – | – | 28.9 nM | 5.45 nM
UAAGUACAGAAGUACUCCGGGUCCAGAAGGGACAUGAGGAUCACCCAUGUACCGUUGAUUGCUUGUCAGGAUAUGGACCCGGCC | 6.83 nM | 25.7 nM | – | –
UGCGAUGCAGUUGGCCCUGGGCGAGAGGAUAUGGGCAGCGGGACAUGAGGAUCACCCAUGUUCUCUCAGAAGGCUCGAGCAGGC | – | – | 256 nM | 91.6 nM
GGACGUCAGAUUAACAUGAGGAUCACCCAUGUCUUUUGACAUGAGGAUAUCCAUCCUAAUUGGAUGGAGAAGGCAUGGACGUCC | – | – | 975 nM | 189 nM
AGGGUGGGCUCAGGAUAUCAGGGAGAGAUGUGGACAUGAGGAUCACCCAUGUACCAGUGUUGUCAUGAGAAGGGAGAUACUGUA | – | – | 52.7 nM | 28 nM
GGAUCGAAUGUGAGGAUAUGCUGGUCCUUGGAUCAGCAGAAGGCACAUGAGGAUCACCCAUGUCCUCUCGGUCC | 248 nM | 458 nM | – | –
GGUGUGUUAGGAUAUCGCGGCGGCGGCGUUUGUUGUUGUUGUGAGAAGGGACAUGAGGAUCACCCAUGUGCGCC | 24.4 nM | 27.2 nM | – | –
AUCAGCUCGUCAGGAUAUACGUCACAGCGUCAGCAGUGUGGUAAGAUCACAUGAGGAUCACCCAUGUAGAAGGGACGAGCUGAU | 16.8 nM | 223 nM | – | –

Sequence | apparent Kd [1] | apparent Kd [2] | apparent Kd [3] | apparent Kd [4]
GCAUGACAAAGUCAUGCAUAACGAACAUGAGGAUCACCCAUGUAGGAUAUGCUACUCAAAGAGUAGCAGAAGGACAUGUGUCUU | 31.1 nM | 160 nM | – | –
AAUUCACAUGAGGAUCACCCAUGUAUUGCGAGCGCGAUUACGUAGGAUAUCCAUCAAAACAGAUAGGAGAAGGGCGUACUAUCU | – | – | 253 nM | 185 nM
AUCAGCUCGUCAGGAUAUACGUCACUGCGUCAGCAGUGUGCUAAGAUCACAUGAGGAUCACCCAUGUAGAAGGGACGAGCUGAU | 5.83 nM | 22.1 nM | – | –
GUUGCUACUGAGGAUAUUAUUUUAUUCGACUGAUAAGAAGGCAGUACAUGAGGAUCACCCAUGUGGGUAGCCAG | 23.8 nM | 67.8 nM | – | –
AAUAAACAUGAGGAUCACCCAUGUAAAUGGGUACAAGGAUAUGCGAAAAGAAACAAAGAAGCAGAAGGUGUAAAGA | – | – | 836 nM | 1040 nM
CCGGAAGUACAGGAUAUCGUAACGGAAACGUUACGAGAAGGGUAUACAUGAGGAUCACCCAUGUGUCCUACCGG | 28.3 nM | 26.6 nM | – | –
CAGCGACAUGGAGGAUAUAGGGCCCAAGGGCACCUAGAAGGCCAAAAGCAGACAGGUCACAUGAGGAUCACCCAUGUACGCCAG | – | – | 241 nM | 16.3 nM
UCUUAUUGCAAGGAUAUGCUAUUUAUUUUUUUUGCAGAAGGUGCAACAUGAGGAUCACCCAUGUUUCCGGGCAU | 19.2 nM | 42.7 nM | – | –
CCAUGACAAAGUCAUGGAUAACGAACAUGAGGAUCACCCAUGUAGGAUAUGCUACUCAAAGAGUAGCAGAAGGACAUGUGUCUU | 32.7 nM | 165 nM | – | –
AUAAAACAAAACCACACAUGAGGAUCACCCAUGUCAAGAUUACAGGAUAUCCAGCAGAGAUGCAUGGAGAAGGGUGAUCCCAAA | – | – | 37.1 nM | 56.5 nM
AGACGGAGCUGAGGAUAUAACAUGAGGAUCACCCAUGUAAGUCUCCAGGAAACUGGAGACAAUAGUUAGAAGGCAGCUCCGUCA | 13.6 nM | 22.3 nM | – | –
AACAGUACAGGAUAUACAUGAGGAUCACCCAUGUGAAGAUUAAGUGGUGUACCACUAAGUAGAAGGGUACUGGA | 28.8 nM | 126 nM | – | –
CGGGUGGUCCUCCGGGAUUGGACACAGGAUAUCCGCGAGAACAUGAGGAUCACCCAUGUACAUGAGGAGAAGGGUGGACGAAGA | – | – | 56.1 nM | 11.2 nM
GGAAAAUUGAUCCCUUUUUAUUACAUGAGGAUCACCCAUGUGCAGGAUAUCGAUUAUUAUAGUUUCGAGAAGGGCAAGAAUUGU | 40.3 nM | 276 nM | – | –
UGCAUGUAAGGAUAUGCAUCCGCCGACGUCCCGGCGCCACAGCAGAAGGUACAUGAGGAUCACCCAUGUGUCCC | 21.3 nM | 49.2 nM | – | –
GGACAUCCCACAGGAUAUGCUGGACUUUGUCCAGCAGAAGGGUGAAACACAUGAGGAUCACCCAUGUGGAUGUCCAUAUUUAAU | – | – | 180 nM | 694 nM
AUCGUGAGAGGAUAUACAUGAGGAUCACCCAUGUUUCGAACACCAUGCGGUCAUUUGCGUAGAAGGCUCGUGCG | 29.1 nM | 87.1 nM | – | –
AAAAUAAGAACAGGAUAUGUGGGUUCGAAGAGCAAAACUCUCCACAUGAGGAUCACCCAUGUGCCACAGAAGGGUUCGGGUGAU | – | – | 66.9 nM | 12.4 nM
GUGUAUAGCCUCGAGGAUAUCCUGUAAUGCACAUGAGGAUCACCCAUGUAUGAGCGAGUUUUUUGGGAGAAGGCGAGUUAUCGGU | – | – | 26.6 nM | 16.9 nM
GUCAGCUCGUGAGGAUAUACAACACUGCUUCGGCAGUGUAAUUUCCUCACAUGAGGAUCACCCAUGUAGAAGGCACGAGCUGAU | 12.7 nM | 242 nM | – | –
ACAGUUCUGCAAGGAUAUCGUUCUAGUUUAGUACGAGAAGGUGCUUUAGUUUUUUCUUUGUGUUGACAUGAGGAUCACCCAUGU | 23.4 nM | 15.2 nM | – | –
AAAAGACAUGAGGAUCACCCAUGUCAAGACAUAGGAGGAUAUGUCUGGAAAAAAGACUGGACAGAAGGCCUUUGUC | – | – | 19.9 nM | 17.4 nM
AAACUGCAUGUGAGGAUAUGCACCGACUAAACCGGGCAGAAGGCACAUGAGGAUCACCCAUGUCAUCCUAUUGC | 8.62 nM | 18.1 nM | – | –
UAUAUAUAGUAAGGAUAUGUAUUAAUUAUAUAAACAGAAGGUACUGACAUGAGGAUCACCCAUGUUUUAGUGUGGGCAUGUAGA | 81.5 nM | 122 nM | – | –
GCUGCGCGAGGAUAUGCGGUUCGCGCUGUGGCCCGUGGCGGACAUGAGGAUCACCCAUGUAGAAGGCGUGCGGG | 13 nM | 15.1 nM | – | –
GGAUGACAUAGUCAUCAGUAACGAACAUGAGGAUCACCCAUGUAGGAUAUGCUACUCAACGAGUAGCAGAAGGACAUGUGUCUU | 27.4 nM | 135 nM | – | –
CUCCUACAUGAGGAUCACCCAUGUCAGGAUAUCUCAGUGGUACCUAAAUUUACCACCCAGAGAAGGGACGUGCA | 13.3 nM | 17.7 nM | – | –
